How the values were obtained:
[1] = Partition coefficient value between phosphate buffer (0.1 M, pH 7.4) and octanol at room temperature; assay type: physicochemical; conditions: octanol/water
In short: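 Shake-flask method: compound dissolved in 0.1 M phosphate buffer pH 7.4, stirred 1 h at room temperature with an equal volume of octanol. Aqueous-phase nucleoside concentration measured spectrophotometrically.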

[2] = In vitro radiosensitizing activity against Chinese Hamster cells at a conc of 1.0 mM measured as sensitizer enhancement ratio; assay type: functional, Cricetulus griseus
In short: (§1)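 V-79 Chinese hamster asynchronous monolayers from exponential cultures, plated in sealed containers and made hypoxic by flushing with 95% N2/5% CO2 for 1 h at 37 °C with compound present; total drug exposure 2 h. Cobalt-60 irradiation at ~230 rad/min, 400–2700 rad. Colonies counted after 6 days at 37 °C. SER = D0 hypoxic control / D0 hypoxic drug-treated; averaged over at least two experiment sets.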

[3] = In vitro radiosensitizing activity against Chinese Hamster cells at a conc of 0.5 mM measured as sensitizer enhancement ratio; assay type: functional, Cricetulus griseus; in short: as §1
[4] = In vitro radiosensitizing activity against Chinese Hamster cells at a conc of 0.05 mM measured as sensitizer enhancement ratio; assay type: functional, Cricetulus griseus; in short: as §1
[5] = In vitro radiosensitizing activity against Chinese Hamster cells at a conc of 0.1 mM measured as sensitizer enhancement ratio
[6] = In vitro radiosensitizing activity against Chinese Hamster cells at a conc of 1 mM measured as sensitizer enhancement ratio; assay type: functional, Cricetulus griseus; in short: as §1

Compound	PC [1]	SER [3]	other results
CC(=O)OC[C@H]1O[C@H](n2ccnc2[N+](=O)[O-])C=C[C@@H]1OC(C)=O		1.9	
O=C(OC[C@H]1O[C@H](n2ccnc2[N+](=O)[O-])[C@H](OC(=O)c2ccccc2)[C@@H]1OC(=O)c1ccccc1)c1ccccc1			SER [4]: 1
CC(=O)OC[C@H]1O[C@@H](n2ccnc2[N+](=O)[O-])C=C[C@@H]1OC(C)=O		1.6	
O=C(OC[C@H]1O[C@@H](n2ccnc2[N+](=O)[O-])[C@H](OC(=O)c2ccccc2)[C@@H]1OC(=O)c1ccccc1)c1ccccc1			SER [5]: 1.1
CC(=O)OCC1OC=CC(n2ccnc2[N+](=O)[O-])C1OC(C)=O (configuration not stated)		1.8	

Continued, in another order:

PC [1]	Compound	SER [3]	other results
0.07	O=[N+]([O-])c1nccn1[C@@H]1O[C@H](CO)[C@@H](O)[C@@H]1O		SER [2]: 1.8
0.22	O=[N+]([O-])c1nccn1[C@H]1C=C[C@H](O)[C@@H](CO)O1		SER [2]: 2
0.22	O=[N+]([O-])c1nccn1[C@@H]1C=C[C@H](O)[C@@H](CO)O1	2	
0.24	O=[N+]([O-])c1nccn1[C@H]1C=COC(CO)C1O (some centres not stated)		SER [2]: 1.7
0.11	O=[N+]([O-])c1nccn1[C@H]1O[C@H](CO)[C@@H](O)[C@@H]1O		SER [6]: 1.6
0.43	COCC(O)Cn1ccnc1[N+](=O)[O-] (configuration not stated) [MISONIDAZOLE]		SER [6]: 1.9
